How the values were obtained:
Format in all cases: functional
Semliki Forest virus [1] = assay: Effective dose administered perorally againist Forest virus infected mice; conditions: po
Procedure, shortened: (§1)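 ICR or CD-1 mice of both sexes got one drug dose by the route in the line (ip, po or sc). The drug was a suspension in 0.9% NaCl or in a CMC/polysorbate 80/benzyl alcohol/NaCl vehicle. […] Deaths were recorded daily for 6 days, 24 mice/group. ED50 is the minimal dose protecting 50% of mice, by probit analysis.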

Human alphaherpesvirus 1 = assay: Intraperitoneal administration against herpes simplex virus type-1 (HSV-1) infected mice
Procedure, shortened: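 ICR or CD-1 mice got drug ip in saline as the total daily dose (mg/kg/day). It was split into doses at -40, -28, -20, -3 and +3 h relative to ip inoculation with 5.6×10^4 pfu HSV-1. Mice were followed for 22 days, 15/group. Protection index = (control mortality − treated mortality)/control mortality; >0.25 counted active. Only the lowest protective dose is recorded.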

Semliki Forest virus [2] = assay: Antiviral activity against Forest virus (SFV); procedure, shortened: as §1
[3] = system: Vesicular stomatitis virus; assay: Evaluation for serum interferon response from a single 800 mg/kg intraperitoneal administration in vesicular stomatitis virus on […] cells.
Procedure, shortened: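 Mice got a single ip 800 mg/kg dose. Blood was drawn 3, 6, 8 and 12 h later from five mice per group and pooled. Interferon titer was measured by plaque reduction with vesicular stomatitis virus on L929 cells. Titer is the reciprocal serum dilution cutting plaques by 50% versus untreated cultures. Peak response within 24 h was banded: ≥2000, ~500-1000, ~50-500, ~10-50 U/mL.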

Semliki Forest virus [4] = assay: Effective dose administered subcutaneously againist Forest virus infected mice; conditions: sc; procedure, shortened: as §1

Row | Structure (SMILES) | ED50 (Semliki Forest virus [1]) [mg/kg] | Protection index (Human alphaherpesvirus 1) | ED50 (Semliki Forest virus [2]) [mg/kg] | IFN [3] | ED50 (Semliki Forest virus [4]) [mg/kg]
1 | Nc1nc(O)c(I)c(-c2ccc(Cl)c(Cl)c2)n1 | > 400 | 0.36 | 115 | >=2000 ml | 240
2 | Nc1nc(O)c(Br)c(-c2cnccn2)n1 | > 400 | – | 65 | – | 365
3 | Nc1nc(O)c(Br)c(-c2ccc(Cl)c(Cl)c2)n1 | > 400 | 0.29 | 215 | – | > 400
4 | Nc1nc(O)c(Cl)c(-c2ccc(F)cc2)n1 | > 400 | 0.85 | 300 | – | 355
5 | Nc1nc(=O)c(Br)c(-c2ccccc2)[nH]1 [BROPIRIMINE] | 100 | 0.6 | 100 | – | 50
6 | Nc1nc(O)c(Cl)c(-c2ccccc2Cl)n1 | – | – | 300 | 50 units/mL | –
7 | Nc1nc(O)c(I)c(-c2cc(Cl)cc(Cl)c2)n1 | > 400 | 0.4 | 140 | 50 units/mL | 225
8 | Nc1nc(O)c(Cl)c(-c2ccc(Cl)c(Cl)c2)n1 | > 400 | 0 | 225 | – | > 400
9 | Nc1nc(O)c(Cl)c(-c2ccccc2)n1 | 90 | 0.62 | 100 | >=2000 ml | 105
10 | CCOc1cccc(-c2nc(N)nc(O)c2Br)c1 | – | 0.4 | – | – | –
11 | Nc1nc(O)c(I)c(-c2cccc([N+](=O)[O-])c2)n1 | > 400 | 0.6 | 90 | >=2000 ml | 155
12 | Nc1nc(O)c(Br)c(-c2cccc(I)c2)n1 | 170 | – | 355 | – | > 400
13 | CCOc1cccc(-c2nc(N)nc(O)c2I)c1 | – | 0 | – | – | –
14 | COc1cc(OC)cc(-c2nc(N)nc(O)c2Cl)c1 | – | – | 90 | – | –
15 | Nc1nc(O)c(I)c(-c2ccccn2)n1 | 235 | – | 215 | >=2000 ml | > 400
16 | Nc1nc(O)c(I)c(-c2cccnc2)n1 | > 400 | 0 | 130 | 50 units/mL | 175
17 | Nc1nc(O)c(I)c(-c2ccc(OCc3ccccc3)cc2)n1 | – | – | > 400 | – | –
18 | COc1cc(OC)cc(-c2nc(N)nc(O)c2Br)c1 | – | – | 15 | – | –
19 | Nc1nc(O)c(I)c(-c2ccccc2)n1 | > 400 | 0.86 | 50 | 50 units/mL | 25
20 | Nc1nc(O)c(I)c(-c2cc(Cl)ccc2Cl)n1 | 75 | 0 | 305 | >=2000 ml | 115
21 | Nc1nc(O)c(Br)c(-c2ccco2)n1 | > 400 | 0.14 | 295 | 50 units/mL | > 400
22 | Nc1nc(O)c(Br)c(-c2cccc([N+](=O)[O-])c2)n1 | > 400 | 0.53 | 140 | – | > 400
23 | Nc1nc(O)c(Br)c(-c2cc(Cl)ccc2Cl)n1 | > 400 | – | 180 | >=2000 ml | > 400
24 | Nc1nc(O)c(Cl)c(-c2ccco2)n1 | – | – | 120 | – | –
25 | Cc1ccccc1-c1nc(N)nc(O)c1Br | > 400 | 0.2 | 60 | – | > 400
26 | Nc1nc(O)c(Br)c(-c2cc(F)ccc2F)n1 | > 400 | 0 | 165 | >=2000 ml | –
27 | Nc1nc(O)c(I)c(-c2cc(F)cc(F)c2)n1 | > 400 | 0 | 230 | >=2000 ml | –
